Experiment [1] is described as follows: OD615 S. cerevisiae growth inhibition, permissive medium, pilot counter-assay, permissive growth control for S. cerevisiae lifespan shortening project (AID 705;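 active = growth inhibition above 25% in both replicates, a cutoff set 3 SD above the mean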). Particulars: OD615, 24 h, at 10 µM, hits give high values. An outline of the steps:
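System: engineered DeaD yeast; Medium: permissive raffinose/galactose medium; Compound dosing: 10 µM single dose, 0.25% DMSO; Incubation: 4 h cell pre-growth, 24 h exposure at 30 °C; Technique: OD at 615 nm; Evaluation: growth inhibition from lowered OD615 after 24 h.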

Experiment [2] is described as follows: Restrictive medium S. cerevisiae growth inhibition, OD615, pilot screen of yeast lifespan reduction project, restrictive growth control (AID 706;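 active = growth inhibition above a set limit, 3 SD over mean compound inhibition, in both replicates, cut at about 43% in these data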;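 note: modified DeaD lifespan yeast strain shifted to restrictive glucose medium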). As to conditions: OD615, 48 h, at 10 µM, hits give high values. In short, it runs like this: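 Material: modified S. cerevisiae; buffer or medium: CSMM-D glucose medium; doses: one concentration, 10 µM final, 0.25% DMSO; incubation: 48 h compound exposure at 30 °C; detection: optical density at 615 nm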

The nature of experiment [3]: viability gain of MRP-1-high H69AR cells under doxorubicin, pilot screen, MRP-1 activator project, CellTiter-Glo, duplicate (AID 807;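 active = viability increase at or above a cutoff of the median across tested compounds plus 3 SD, cut at about 8.5% in these data, passing the limit was not always enough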;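 note: compound pretreatment 18-22 h then 72 h combined with doxorubicin; 0% = doxorubicin alone and 100% = vehicle without doxorubicin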). Particulars: H69AR viability with doxorubicin, CellTiter-Glo luminescence; at 10 µM; hits give high values. For orientation: Cellular ATP, detected with luciferase, serves as a proxy for viable cell number.
The nature of experiment [4]: growth suppression of beta-catenin knockout HCT116, pilot screen, human colon tumor cells (AID 823).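 Note: 0% = wells killed by 20 µM Hyamine and 100% = untreated DMSO cell wells.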 As to conditions: CellTiter-Glo, 60 h, at 10 µM, hits give low values.
Experiment [5] is described as follows: growth suppression of PTEN-deleted HCT116, pilot screen, cell-based, HCT116 clonal line, CellTiter-Glo (AID 824;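 active = viability at or below 27.92% in each of two runs, the all-compound median minus 4 SD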;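 note: 0% = 20 µM Hyamine control and 100% = vehicle cell control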). As to conditions: 60 h, at 10 µM, hits give low values.
Experiment [6] in a line: inhibitors of the yeast RAM network, pilot screen, dse1pr::URA3 reporter, 5-FOA selection (AID 869;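 active = inhibition over a set limit, the all-compound mean plus 3 SD, in both replicate runs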;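 note: 0% = DMSO wells with no growth and 100% = 10 µM 1-NA-PP1 with full growth; RAM network block rescues cells from 5-FOA so hits raise OD615 growth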). Particulars: S. cerevisiae dse1pr::URA3 5-FOA growth, OD615, 2 d; at 10 µM; hits give high values; strain carries analog-sensitive mutant Cbk1 kinase.
A short description of experiment [7]: RAM signaling pathway blockade in yeast – S. cerevisiae, Pdr1DBD-CYC8 efflux-inhibited sensitized strain, primary screen (AID 1298;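 active = RAM network inhibition above 8.4% in each of two replicates, 3 SD over the compound average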;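 note: 0% = DMSO untreated cells without growth and 100% = 10 µM 1-NA-PP1 full growth; higher means more yeast growth rescued from 5-FOA killing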). Particulars: S. cerevisiae cbk1-as DSE1-URA3 strain, 5-FOA growth OD615, 2 d; at 50 µM; hits give high values.

Molecules are shown by their SMILES. A number with no mark means an inactive call. Inconclusive results are not listed. Activity calls are given as the source filed them.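 Rule for the calls, unless noted: active = cell viability at or below a set limit in both duplicate runs, the limit being the all-compound median minus 4 SD (cut at about 23% in these data, passing the limit was not always enough); inconclusive = no clear call, values can overlap the other calls; inactive = the rest.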

For `COC(=O)C1C(=O)C=C(N2CCOCC2)CC1(C)C` (centres undefined), the growth inhibition is -10.6% in experiment [1] and -10.2% in experiment [2]. The viability increase in experiment [3] is -0.72%. The viability in experiment [4] was 96.4%; in experiment [5], 105%. In addition, the inhibition in experiment [6] is 0.685%. Moreover, the RAM network inhibition in experiment [7] was 1.92%.
Turning to `O=C(NCCN1C(=O)C2C3C=CC(C3)C2C1=O)Nc1ccccc1` (centres undefined), the growth inhibition in experiment [1] was -8.45%; in experiment [2], 1.35%. Further, the viability increase in experiment [3] is 0.28%. Further, the figures for the viability in experiment [4] and in experiment [5] were 102% and 93.2%, respectively. The inhibition in experiment [6] was 0.71%. For the same compound, the RAM network inhibition in experiment [7] is -0.05%.
Regarding `COc1ccccc1N(CC(=O)Nc1ccccc1C(=O)NC(C)C)S(C)(=O)=O`, the results for the growth inhibition in experiment [1] and in experiment [2] were -3.27% and -16.6%, respectively. In experiment [3], the viability increase was -0.99%. Further, the viability in experiment [4] was 86.6%; in experiment [5], 77%. Also, the inhibition in experiment [6] was 1.95%. Besides, in experiment [7], the RAM network inhibition is -0.28%.
With `Cc1ccccc1NC(=O)CCN1CCN(Cc2ccccc2)CC1`, the growth inhibition in experiment [1] is -9.43%; in experiment [2], 3.58%. For the same compound, the viability increase in experiment [3] is -3.29%. For the same compound, the viability in experiment [4] was 94.8%; in experiment [5] it was 89.6%. Further, the inhibition in experiment [6] is 1.85%. Also, the RAM network inhibition in experiment [7] is 5.05%.
`Nc1c(C(=O)Nc2ccc3c(c2)OCCO3)nnn1CCc1ccccc1`: the growth inhibition in experiment [1] was -3.04%; in experiment [2], 3.6%. Besides, the viability increase in experiment [3] is -5.88%. Also, the figures for the viability in experiment [4] and in experiment [5] were 39.1% and 35.4%, respectively. The inhibition in experiment [6] was 1.43%. In experiment [7], the RAM network inhibition is 7.68%.
For the compound `O=C(c1ccccc1)c1ccc2nc(N3CCCCC3)c3nncn3c2c1`, the growth inhibition in experiment [1] was 12.4%; in experiment [2] it was 57.7% (active). For the same compound, in experiment [3], the viability increase was -3.48%. Also, the viability in experiment [4] is 45.4%; in experiment [5] it was 56.4%. Moreover, in experiment [6], the inhibition was 2.53%. In addition, the RAM network inhibition in experiment [7] is 4.08%.
In the case of `CCCn1c(CNS(=O)(=O)c2ccc(C)cc2)nc2ccccc21`, the growth inhibition was -7.5% in experiment [1] and 7.18% in experiment [2]. In addition, the viability increase in experiment [3] was -2.43%. For the same compound, the values for the viability in experiment [4] and in experiment [5] were 83.6% and 85.2%, respectively. Also, the inhibition in experiment [6] is 0.135%. In addition, in experiment [7], the RAM network inhibition is 0.52%.
For `Nc1nc2n(n1)C(c1ccccc1Cl)CC(c1ccc(F)cc1)N2` (centres undefined), the growth inhibition in experiment [1] was 0.695%; in experiment [2], 2.18%. Also, in experiment [3], the viability increase was -0.54%. Also, the viability in experiment [4] is 91.6%; in experiment [5], 88.8%. The inhibition in experiment [6] was 2.58%. For the same compound, the RAM network inhibition in experiment [7] was 0.48%.
For `COc1ccc(NC(=O)Nc2nnc(N3CCCCC3C)s2)cc1OC` (centres undefined), the growth inhibition in experiment [1] was -5.21%; in experiment [2] it was -10.4%. In experiment [3], the viability increase was -1.91%. For the same compound, the viability in experiment [4] was 99.2%; in experiment [5], 97.4%. Further, in experiment [6], the inhibition was 2.48%. In addition, in experiment [7], the RAM network inhibition was 3.85%.
For the compound `O=C(O)CCC(=O)N1CCc2cc(S(=O)(=O)N3CC=C(c4ccccc4)CC3)ccc21`, the growth inhibition is 5.99% in experiment [1] and 4.92% in experiment [2]. The viability increase in experiment [3] is -2.14%. Besides, the results for the viability in experiment [4] and in experiment [5] were 104% and 93.9%, respectively. Moreover, the inhibition in experiment [6] is 3.79%. Besides, in experiment [7], the RAM network inhibition was 7.9%.
`CCOC(=O)C1CCN(c2c(N3CCN(Cc4ccccc4)CC3)c(=O)c2=O)CC1`: the values for the growth inhibition in experiment [1] and in experiment [2] were -4.1% and -4.49%, respectively. In experiment [3], the viability increase was -0.78%. For the same compound, the viability in experiment [4] is 90.5%; in experiment [5] it was 86.3%. Besides, the inhibition in experiment [6] is 1.52%. Besides, the RAM network inhibition in experiment [7] was 6.15%.
Take `CN1CCN(Cc2nc3c(c(=O)n(C)c(=O)n3C)n2CCc2ccccc2)CC1`: the growth inhibition in experiment [1] is -8.96%; in experiment [2] it was -4.14%. Also, in experiment [3], the viability increase is -1.67%. Also, the viability in experiment [4] was 92.8%; in experiment [5], 103%. Also, the inhibition in experiment [6] was 0.895%. The RAM network inhibition in experiment [7] is 2.53%.
In the case of `CCCSc1nnc(Cn2c(=O)sc3ccccc32)n1C`, the values for the growth inhibition in experiment [1] and in experiment [2] were -15.8% and -38%, respectively. In experiment [3], the viability increase was -2.24%. In addition, the values for the viability in experiment [4] and in experiment [5] were 94.3% and 87.1%, respectively. In addition, the inhibition in experiment [6] is 0.415%. The RAM network inhibition in experiment [7] was -0.25%.
`COc1cccc(C2c3c(oc4ccccc4c3=O)C(=O)N2c2ccccn2)c1` (centres undefined): the growth inhibition was -2.5% in experiment [1] and -15.9% in experiment [2]. Also, in experiment [3], the viability increase was 0.48%. Further, the figures for the viability in experiment [4] and in experiment [5] were 92.4% and 97.2%, respectively. Besides, the inhibition in experiment [6] is 0.28%. Further, in experiment [7], the RAM network inhibition was 4.39%.
Turning to `O=C(O)c1ccc(F)c(S(=O)(=O)Nc2ccccc2)c1`, the growth inhibition is -3.28% in experiment [1] and -2.19% in experiment [2]. Also, the viability increase in experiment [3] was 1.08%. Besides, the viability is 96.2% in experiment [4] and 101% in experiment [5]. In experiment [6], the inhibition is -0.93%. Also, in experiment [7], the RAM network inhibition is -0.06%.
Take `CCCCCCNC(=O)C(C(=O)OCC)C1CCCCC1` (centres undefined): the growth inhibition in experiment [1] is -4.1%; in experiment [2], -1.5%. In experiment [3], the viability increase was -1.52%. In addition, the viability in experiment [4] is 84%; in experiment [5], 82.2%. Moreover, the inhibition in experiment [6] was 0.15%. Moreover, in experiment [7], the RAM network inhibition was 3.88%.
For `c1ccc(Cc2nnc3sc(-c4ccc5c(c4)OCCO5)nn23)cc1`, the growth inhibition in experiment [1] is 4.51%; in experiment [2], 55.8% (active). Also, the viability increase in experiment [3] is 0.47%. Further, the viability in experiment [4] was 105%; in experiment [5] it was 93.5%. The inhibition in experiment [6] is 1.33%. For the same compound, the RAM network inhibition in experiment [7] was 12.8%.

A word on the viability: it is a read-out of living cells in per cent, often relative to untreated cells. What is called inhibition is the change of the read-out against control, counted positive when it falls.

For the origin of these results see PubChem BioAssay.
